A short description of data set [1]: Antioxidant activity assessed as hydroxyl radical scavenging activity at 4 mM after 5 mins by ESR spectroscopy analysis.
Data set [2] can be described thus: Cytotoxicity against BAEC assessed as cell viability at 10 uM after 24 hrs by MTT assay. Further details: species or system Bos taurus. Particulars: cattle, BAEC cells; read-out: Activity. In a few lines:
(§1)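 BAEC seeded at 10^4–10^5 cells/mL were grown to 60–70% confluency and exposed to compound (10–50 µM) for 24 h. Medium was then replaced and MTT added for 2 h at 37 °C. Formazan was dissolved in DMSO and read at 570 nm. Viability was taken relative to solvent-only wells, n = 3, mean ± SEM.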
For orientation: Tetrazolium dyes change colour on reduction, which living cells bring about.

Data set [3] in a line: Cytotoxicity against BAEC assessed as cell viability at 50 uM after 24 hrs by MTT assay. Further details: species or system Bos taurus. Particulars: cattle, BAEC cells; read-out: Activity. In outline:
as §1

Data set [4] is described as follows: Antioxidant activity assessed as trolox equivalents of peroxyl radical scavenging activity at 0.3 to 2 uM preincubated for 15 mins by ORAC assay relative to control. Type of data set: functional. In a few lines: (§2)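 Peroxyl radical scavenging by ORAC-FL in 75 mM sodium phosphate buffer (pH 7.4) at 37 °C. Fluorescein was 70 nM final. Compounds in methanol were tested at 0.3–2 µM for monohydroxy and 0.5–7 µM for dihydroxy derivatives, preincubated 15 min, then AAPH was added (18 mM final). Fluorescence (ex 485, em 528 nm) was read each minute for 120 min. Net AUC minus methanol blank was referenced to Trolox (0.5–2.5 µM).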

Data set [5] in a line: Cytotoxicity against BAEC assessed as cell viability at 20 uM after 24 hrs by MTT assay. Set-up: species or system Bos taurus. Particulars: cattle, BAEC cells; read-out: Activity. In a few lines: as §1
For data set [6], the system named is BAEC. The data set is described as follows: (§3) Cytoprotective activity against peroxynitrite-induced toxicity in BAEC assessed as cell viability at 20 uM after 24 hrs by MTT assay. The data set is classed as functional. Particulars: Bos taurus. In a few lines:
(§4)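 Bovine aortic endothelial cells (BAEC) in DMEM with 10% FBS, endothelial growth supplement and no antibiotics were grown to 60–70% confluency. They were pretreated 24 h with compound at 10 or 20 µM, then washed twice with PBS. Insult was 1 mM H2O2 for 2 h, or 500 µM SIN-1 (peroxynitrite source) for 4 h. Viability was read by MTT reduction, formazan in DMSO, A570.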

Data set [7] can be described thus: (§5) Cytoprotective activity against H2O2-induced toxicity in BAEC assessed as cell viability at 10 uM after 24 hrs by MTT assay. Type of data set: functional. Particulars: Bos taurus, read-out: Activity. In a few lines:
as §4

The nature of data set [8]: as §3. The data set is classed as functional. Particulars: Bos taurus, read-out: Activity. In outline: as §4
Data set [9] is described as follows: Antioxidant activity assessed as peroxyl radical scavenging activity by ORAC assay relative to trolox. The data set is classed as functional. In a few lines:
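Fluorescein-based ORAC in 75 mM sodium phosphate buffer pH 7.4 with FL 70 nM (final). Compounds in methanol at 0.3–2 µM (monohydroxy) or 0.5–7 µM (dihydroxy) preincubated 15 min at 37 °C, then AAPH 18 mM (final) added. Fluorescence (ex 485, em 528 nm) read every 1 min for 120 min. Net AUC minus methanol blank, expressed against Trolox calibration (0.5–2.5 µM).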

Data set [10] deals with BAEC. The data set is described as §5. Type of data set: functional. Particulars: Bos taurus. In outline: as §4
Data set [11] in a line: Antioxidant activity assessed as trolox equivalents of peroxyl radical scavenging activity at 0.7 to 7 uM preincubated for 15 mins by ORAC assay relative to control. Type of data set: functional. The note with it: 0.5 to 7 uM; in the assay text read “0.5 to 7 uM” for “0.7 to 7 uM”. In a few lines:
as §2

Each structure is given as a SMILES string. The source made the active and inactive calls. The rule behind the calls is not given here.

Regarding `O=C(c1ccc(O)cc1)c1cc2ccccc2oc1=O`, the Activity in [1] amounted to 26%. Moreover, the viability at 24 h, 10 µM in [2] was 76%. Also, the viability at 24 h, 50 µM in [3] stood at 44%. Besides, in data set [4], the Ratio worked out at 9.2. Further, the viability at 24 h, 20 µM in [5] was 60%.
With `O=C(c1ccccc1)c1cc2cc(O)ccc2oc1=O`, the Activity in data set [1] stood at 39%. Besides, the outcome with BAEC [6] was inactive. For the same molecule, the viability at 10 µM in data set [7] was found to be 40%. For the same molecule, the viability at 24 h, 10 µM in data set [2] came out at 88%. Moreover, the viability at 24 h, 50 µM in [3] worked out at 86%. For the same molecule, in data set [4], the Ratio was determined as 11.5. In addition, in data set [5], the viability at 24 h, 20 µM came to 95%.
`O=C(c1ccc(O)c(O)c1)c1cc2cccc(O)c2oc1=O`: the Activity in [1] turned out to be 75%. Moreover, the viability at 24 h, 10 µM in data set [2] amounted to 49%. In addition, the viability at 24 h, 50 µM in data set [3] was 63%. Further, in [4], the Ratio was 8.1. Moreover, the viability at 24 h, 20 µM in [5] turned out to be 68%.
For `O=C(c1ccccc1)c1cc2cc(Br)cc(O)c2oc1=O`, the Activity in data set [1] amounted to 65%. Besides, the viability at 20 µM in data set [8] amounted to 90%. For the same molecule, the viability at 24 h, 10 µM in data set [2] was determined as 96%. For the same molecule, in data set [3], the viability at 24 h, 50 µM stood at 93%. Moreover, in [4], the Ratio was found to be 8.3. In addition, the viability at 24 h, 20 µM in data set [5] amounted to 101%.
As to `O=C(c1ccc(O)c(O)c1)c1cc2cc(Br)cc(O)c2oc1=O`, the Activity in [1] came to 100%. The viability at 24 h, 10 µM in data set [2] was 64%. The viability at 24 h, 50 µM in data set [3] amounted to 71%. Further, in data set [4], the Ratio was determined as 8.8. For the same molecule, the viability at 24 h, 20 µM in data set [5] is 23%.
`O=C(c1ccc(O)cc1)c1cc2cc(Br)ccc2oc1=O`: in [1], the Activity is 28%. The viability at 20 µM in data set [8] amounted to 90%. The viability at 24 h, 10 µM in data set [2] came out at 95%. Besides, the viability at 24 h, 50 µM in [3] worked out at 104%. The Ratio in [4] came to 9.5. For the same molecule, the viability at 24 h, 20 µM in data set [5] was 93%.
For `Cc1c(C)c2c(c(C)c1O)CCC(C)(C(=O)O)O2` (stereo not drawn), the Activity in data set [1] amounted to 31%. Moreover, in data set [4], the Ratio was 1.
For the molecule `Oc1cc(O)c2c(c1)OC(c1ccc(O)c(O)c1)C(O)C2` (stereo not drawn), the Ratio in data set [9] stood at 6.8.
As for `O=C(c1ccc(O)c(O)c1)c1cc2cc(Br)ccc2oc1=O`, the Activity in data set [1] turned out to be 100%. In addition, the outcome in the data set on BAEC [6] and in the data set on BAEC [10] was inactive. The viability at 24 h, 10 µM in data set [2] came out at 102%. Also, in [3], the viability at 24 h, 50 µM is 92%. Moreover, the Ratio in data set [11] is 13. Moreover, the viability at 24 h, 20 µM in data set [5] came out at 100%.
Turning to `Cc1cccc2cc(C(=O)c3ccc(O)cc3)c(=O)oc12`, the Activity in data set [1] stood at 45%. Besides, the viability at 20 µM in [8] was determined as 90%. Moreover, the viability at 10 µM in data set [7] came to 40%. In [2], the viability at 24 h, 10 µM worked out at 87%. In addition, the viability at 24 h, 50 µM in data set [3] was 101%. Besides, the Ratio in [4] worked out at 10.9. Moreover, the viability at 24 h, 20 µM in data set [5] is 82%.
For `O=C(c1ccc(O)cc1)c1cc2cc(O)ccc2oc1=O`, in data set [1], the Activity came to 58%. Further, the viability at 20 µM in [8] stood at 90%. The viability at 24 h, 10 µM in data set [2] is 68%. For the same molecule, the viability at 24 h, 50 µM in data set [3] was 93%. In [4], the Ratio was 14.1. Also, in [5], the viability at 24 h, 20 µM is 94%.
As for `O=c1c(O)c(-c2ccc(O)c(O)c2)oc2cc(O)cc(O)c12`, in data set [9], the Ratio stood at 7.3.

The values above are taken from ChEMBL document CHEMBL2406930, “Synthesis and electrochemical and biological studies of novel coumarin-chalcone hybrid compounds” (J Med Chem, 2013).
